Experiment [1] concerns Botrytis cinerea. Kind of experiment: In vitro fungicidal activity against Botryotinia fuckeliana assessed as mycelial growth inhibition at 100 mg/l at 26 degC after 48 hr by agar diffusion assay. Format: functional. The settings on record: read-out: GI. In a few lines:
(§1)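 Compound is dissolved in DMF and added aseptically to autoclaved agar that has cooled to about 45-50 °C, giving 100 mg/L in the medium. Solvent never exceeds […]. Plain medium is the blank. A 5 mm mycelial plug, cut from the margin of an actively growing colony, goes in the plate centre. Three replicate plates are sealed and kept at 26 °C in darkness. Colony diameter is read at 48 h. Inhibition % = (control − treated diameter)/control diameter.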
Background: A growth-free zone around the sample is the usual read-out of agar diffusion tests.

The subject of experiment [2] is Fusarium oxysporum. Kind of experiment: In vitro fungicidal activity against Fusarium oxysporum assessed as mycelial growth inhibition at 100 mg/l at 26 degC after 48 hr by agar diffusion assay. Format: functional. The settings on record: read-out: GI. The procedure, abridged: as §1
For experiment [3], the system named is Rhizoctonia solani. Kind of experiment: In vitro fungicidal activity against Rhizoctonia solani assessed as mycelial growth inhibition at 100 mg/l at 26 degC after 48 hr by agar diffusion assay. The settings on record: read-out: GI. Format: functional. The procedure, abridged: as §1
Experiment [4] relates to Colletotrichum gossypii. Briefly: In vitro fungicidal activity against Colletotrichum gossypii assessed as mycelial growth inhibition at 100 mg/l at 26 degC after 48 hr by agar diffusion assay. In kind it is functional. The settings on record: read-out: GI. The procedure, abridged: as §1
Experiment [5] concerns Dothiorella gregaria. Kind of experiment: In vitro fungicidal activity against Dothiorella gregaria assessed as mycelial growth inhibition at 100 mg/l at 26 degC after 48 hr by agar diffusion assay. The settings on record: read-out: GI. In kind it is functional. In a few lines:
as §1

Experiment [6] concerns Fusarium graminearum. Kind of experiment: In vitro fungicidal activity against Fusarium graminearum assessed as mycelial growth inhibition at 100 mg/l at 26 degC after 48 hr by agar diffusion assay. Format: functional. The settings on record: read-out: GI. The procedure, abridged: as §1
Experiment [7] has as its system Dothiorella gregaria. Briefly: In vitro fungicidal activity against Dothiorella gregaria assessed as mycelial growth inhibition at 26 degC after 48 hr by agar diffusion assay. In kind it is functional, organism-based.
For experiment [8], the system named is Rhizoctonia solani. Briefly: In vitro fungicidal activity against Rhizoctonia solani assessed as mycelial growth inhibition at 26 degC after 48 hr by agar diffusion assay. In kind it is functional, organism-based.
In experiment [9] the test system is Fusarium oxysporum. Briefly: In vitro fungicidal activity against Fusarium oxysporum assessed as mycelial growth inhibition at 26 degC after 48 hr by agar diffusion assay. Format: functional, organism-based.
Experiment [10] has as its system Fusarium oxysporum. Briefly: In vitro fungicidal activity against Fusarium oxysporum assessed as mycelial growth inhibition at 50 mg/l at 26 degC after 48 hr by agar diffusion assay. Format: functional. The settings on record: read-out: GI.
The subject of experiment [11] is Rhizoctonia solani. Briefly: In vitro fungicidal activity against Rhizoctonia solani assessed as mycelial growth inhibition at 50 mg/l at 26 degC after 48 hr by agar diffusion assay. Format: functional. The settings on record: read-out: GI.
In experiment [12] the test system is Fusarium graminearum. Kind of experiment: In vitro fungicidal activity against Fusarium graminearum assessed as mycelial growth inhibition at 50 mg/l at 26 degC after 48 hr by agar diffusion assay. In kind it is functional. The settings on record: read-out: GI.
Experiment [13] concerns Colletotrichum gossypii. Briefly: In vitro fungicidal activity against Colletotrichum gossypii assessed as mycelial growth inhibition at 26 degC after 48 hr by agar diffusion assay. In kind it is functional, organism-based.
Experiment [14] has as its system Botrytis cinerea. Kind of experiment: In vitro fungicidal activity against Botryotinia fuckeliana assessed as mycelial growth inhibition at 26 degC after 48 hr by agar diffusion assay. Format: functional, organism-based.
In experiment [15] the test system is Fusarium graminearum. Kind of experiment: In vitro fungicidal activity against Fusarium graminearum assessed as mycelial growth inhibition at 26 degC after 48 hr by agar diffusion assay. Format: functional, organism-based.
Experiment [16] deals with Dothiorella gregaria. Briefly: In vitro fungicidal activity against Dothiorella gregaria assessed as mycelial growth inhibition at 50 mg/l at 26 degC after 48 hr by agar diffusion assay. In kind it is functional. The settings on record: read-out: GI.
Experiment [17] relates to Colletotrichum gossypii. Kind of experiment: In vitro fungicidal activity against Colletotrichum gossypii assessed as mycelial growth inhibition at 50 mg/l at 26 degC after 48 hr by agar diffusion assay. Format: functional. The settings on record: read-out: GI.
In experiment [18] the test system is Botrytis cinerea. Kind of experiment: In vitro fungicidal activity against Botryotinia fuckeliana assessed as mycelial growth inhibition at 50 mg/l at 26 degC after 48 hr by agar diffusion assay. Format: functional. The settings on record: read-out: GI.

Consider `CC[C@H](CCn1cncn1)c1ccccc1`, for which the inhibition of growth at 100 µg/mL in the experiment with Botrytis cinerea [1] came to 52%; in the experiment on Fusarium oxysporum [2], 60%; in the experiment with Rhizoctonia solani [3] it was 80%; with Colletotrichum gossypii [4], 70%; in the experiment on Dothiorella gregaria [5], 81%; in the experiment with Fusarium graminearum [6] it was 60%.
Regarding `CC[C@@H](CCn1cncn1)c1ccccc1`, the inhibition of growth at 100 µg/mL in the experiment on Botrytis cinerea [1] is 52%; in the experiment with Fusarium oxysporum [2] it was 55%; in the experiment with Rhizoctonia solani [3], 75%; in the experiment on Colletotrichum gossypii [4] it was 50%; in the experiment on Dothiorella gregaria [5] it was 60%; in the experiment with Fusarium graminearum [6], 63%.
`CC[C@H](CCn1cncn1)c1ccc(F)cc1`: the inhibition of growth at 100 µg/mL with Botrytis cinerea [1] amounted to 36%; in the experiment with Fusarium oxysporum [2], 50%; in the experiment on Rhizoctonia solani [3] it was 82%; with Colletotrichum gossypii [4] it was 78%; in the experiment on Dothiorella gregaria [5], 82%; with Fusarium graminearum [6], 63%.
On to `CC[C@@H](CCn1cncn1)c1ccc(F)cc1`, for which the inhibition of growth at 100 µg/mL was 52% in the experiment on Botrytis cinerea [1]; 60% in the experiment with Fusarium oxysporum [2]; 85% with Rhizoctonia solani [3]; 65% in the experiment on Colletotrichum gossypii [4]; 75% with Dothiorella gregaria [5]; 56% with Fusarium graminearum [6].
Regarding `CC[C@H](CCn1cncn1)c1ccc(Cl)cc1`, the inhibition of growth at 100 µg/mL was found to be 94% in the experiment on Botrytis cinerea [1]; 91% in the experiment on Fusarium oxysporum [2]; 85% in the experiment with Rhizoctonia solani [3]; 97% with Colletotrichum gossypii [4]; 93% in the experiment on Dothiorella gregaria [5]; 76% in the experiment with Fusarium graminearum [6].
Turning to `CC[C@@H](CCn1cncn1)c1ccc(Cl)cc1`, the inhibition of growth at 100 µg/mL in the experiment with Botrytis cinerea [1] is 84%; in the experiment on Fusarium oxysporum [2], 80%; in the experiment with Rhizoctonia solani [3], 83%; in the experiment on Colletotrichum gossypii [4], 85%; in the experiment with Dothiorella gregaria [5], 80%; in the experiment on Fusarium graminearum [6], 73%.
As to `CC[C@H](CCn1cncn1)c1ccc(OC)cc1`, the inhibition of growth at 100 µg/mL in the experiment on Botrytis cinerea [1] stood at 30%; in the experiment with Fusarium oxysporum [2], 65%; with Rhizoctonia solani [3] it was 60%; with Colletotrichum gossypii [4] it was 55%; in the experiment with Dothiorella gregaria [5], 82%; with Fusarium graminearum [6], 66%.
On to `CC[C@@H](CCn1cncn1)c1ccc(OC)cc1`, for which the inhibition of growth at 100 µg/mL is 30% in the experiment on Botrytis cinerea [1]; 40% in the experiment on Fusarium oxysporum [2]; 73% with Rhizoctonia solani [3]; 50% in the experiment with Colletotrichum gossypii [4]; 45% with Dothiorella gregaria [5]; 42% with Fusarium graminearum [6].
`CCC[C@H](CCn1cncn1)c1ccccc1`: the inhibition of growth at 100 µg/mL in the experiment with Botrytis cinerea [1] amounted to 98%; in the experiment with Fusarium oxysporum [2] it was 80%; with Rhizoctonia solani [3], 97%; in the experiment on Colletotrichum gossypii [4], 92%; with Dothiorella gregaria [5], 100%; with Fusarium graminearum [6], 83%.
`CCC[C@@H](CCn1cncn1)c1ccccc1`: the inhibition of growth at 100 µg/mL in the experiment on Botrytis cinerea [1] came out at 44%; in the experiment with Fusarium oxysporum [2] it was 55%; with Rhizoctonia solani [3], 78%; in the experiment with Colletotrichum gossypii [4], 75%; in the experiment on Dothiorella gregaria [5], 67%; with Fusarium graminearum [6] it was 52%.
Consider `CCC[C@H](CCn1cncn1)c1ccc(F)cc1`, for which the inhibition of growth at 100 µg/mL in the experiment on Botrytis cinerea [1] turned out to be 71%; with Fusarium oxysporum [2] it was 82%; in the experiment on Rhizoctonia solani [3], 90%; in the experiment with Colletotrichum gossypii [4], 95%; with Dothiorella gregaria [5], 100%; in the experiment on Fusarium graminearum [6], 85%.
Regarding `CCC[C@@H](CCn1cncn1)c1ccc(F)cc1`, the inhibition of growth at 100 µg/mL in the experiment on Botrytis cinerea [1] was 94%; in the experiment on Fusarium oxysporum [2] it was 73%; with Rhizoctonia solani [3], 86%; with Colletotrichum gossypii [4], 90%; with Dothiorella gregaria [5], 83%; in the experiment on Fusarium graminearum [6], 83%.
For the compound `CCC[C@H](CCn1cncn1)c1ccc(OC)cc1`, the inhibition of growth at 100 µg/mL in the experiment with Botrytis cinerea [1] amounted to 60%; in the experiment with Fusarium oxysporum [2] it was 90%; in the experiment on Rhizoctonia solani [3], 78%; in the experiment on Colletotrichum gossypii [4], 80%; in the experiment on Dothiorella gregaria [5], 90%; with Fusarium graminearum [6], 66%.
As to `CCC[C@@H](CCn1cncn1)c1ccc(OC)cc1`, the inhibition of growth at 100 µg/mL worked out at 92% in the experiment with Botrytis cinerea [1]; 75% with Fusarium oxysporum [2]; 90% with Rhizoctonia solani [3]; 90% in the experiment with Colletotrichum gossypii [4]; 93% in the experiment with Dothiorella gregaria [5]; 76% in the experiment with Fusarium graminearum [6].
For `CCCC[C@H](CCn1cncn1)c1ccccc1`, the inhibition of growth at 100 µg/mL with Botrytis cinerea [1] stood at 91%; in the experiment with Fusarium oxysporum [2] it was 66%; in the experiment with Rhizoctonia solani [3], 90%; in the experiment with Colletotrichum gossypii [4], 87%; with Dothiorella gregaria [5], 100%; in the experiment on Fusarium graminearum [6], 71%.
`CCCC[C@@H](CCn1cncn1)c1ccccc1`: the inhibition of growth at 100 µg/mL in the experiment on Botrytis cinerea [1] stood at 91%; in the experiment on Fusarium oxysporum [2] it was 74%; in the experiment on Rhizoctonia solani [3], 87%; in the experiment on Colletotrichum gossypii [4], 82%; in the experiment with Dothiorella gregaria [5], 96%; with Fusarium graminearum [6], 71%.
For the compound `CCCC[C@H](CCn1cncn1)c1ccc(F)cc1`, the inhibition of growth at 100 µg/mL in the experiment with Botrytis cinerea [1] was 100%; in the experiment with Fusarium oxysporum [2], 100%; in the experiment with Rhizoctonia solani [3] it was 100%; with Colletotrichum gossypii [4], 100%; in the experiment on Dothiorella gregaria [5], 100%; with Fusarium graminearum [6], 95%. The EC50 is 15 µM in the experiment on Dothiorella gregaria [7]; 36 µM in the experiment with Rhizoctonia solani [8]; 112 µM with Fusarium oxysporum [9]; 61 µM in the experiment on Colletotrichum gossypii [13]; 61 µM with Botrytis cinerea [14]; 66 µM in the experiment with Fusarium graminearum [15]. In addition, the inhibition of growth at 50 µg/mL amounted to 99% in the experiment with Fusarium oxysporum [10]; 99% in the experiment with Rhizoctonia solani [11]; 89% in the experiment on Fusarium graminearum [12]; 100% with Dothiorella gregaria [16]; 100% in the experiment with Colletotrichum gossypii [17]; 100% in the experiment on Botrytis cinerea [18].
For the compound `CCCC[C@@H](CCn1cncn1)c1ccc(F)cc1`, the inhibition of growth at 100 µg/mL in the experiment on Botrytis cinerea [1] stood at 96%; with Fusarium oxysporum [2], 96%; with Rhizoctonia solani [3] it was 100%; in the experiment on Colletotrichum gossypii [4] it was 95%; in the experiment with Dothiorella gregaria [5] it was 97%; with Fusarium graminearum [6], 83%. Further, the EC50 amounted to 79 µM with Dothiorella gregaria [7]; 49 µM in the experiment with Rhizoctonia solani [8]; 109 µM in the experiment on Fusarium oxysporum [9]; 63 µM with Colletotrichum gossypii [13]; 56 µM with Botrytis cinerea [14]; 104 µM in the experiment on Fusarium graminearum [15]. Also, the inhibition of growth at 50 µg/mL in the experiment with Fusarium oxysporum [10] was determined as 88%; with Rhizoctonia solani [11], 88%; with Fusarium graminearum [12] it was 70%; with Dothiorella gregaria [16] it was 71%; in the experiment on Colletotrichum gossypii [17] it was 85%; in the experiment with Botrytis cinerea [18], 81%.
With `CCCC[C@H](CCn1cncn1)c1ccc(Cl)cc1`, the inhibition of growth at 100 µg/mL was 88% in the experiment on Botrytis cinerea [1]; 82% in the experiment on Fusarium oxysporum [2]; 91% in the experiment with Rhizoctonia solani [3]; 85% in the experiment on Colletotrichum gossypii [4]; 100% in the experiment on Dothiorella gregaria [5]; 73% in the experiment with Fusarium graminearum [6].
Regarding `CCCC[C@@H](CCn1cncn1)c1ccc(Cl)cc1`, the inhibition of growth at 100 µg/mL with Botrytis cinerea [1] amounted to 94%; in the experiment on Fusarium oxysporum [2], 78%; in the experiment with Rhizoctonia solani [3], 84%; with Colletotrichum gossypii [4], 85%; in the experiment on Dothiorella gregaria [5] it was 97%; in the experiment with Fusarium graminearum [6], 69%.

A word on the EC50: it is the concentration needed to bring the measured effect to its halfway point.

For the origin of these results see ChEMBL document CHEMBL3046529, “Chiral gamma-aryl-1H-1,2,4-triazole derivatives as highly potential antifungal agents: Design, synthesis, structure, and in vitro fungicidal activities” (J Agric Food Chem, 2008).
